Test results published in ChEMBL document CHEMBL1130821 (Bioorg Med Chem Lett, 1998).
Starred links: 1 amine or outer side, 2 acyl side, 3 side chain; linkers in the order of their positions; H or OH if unused. Non-standard residues stand in square brackets, D forms with d. Residues, ends and D or L forms follow the SMILES beside them. X1 = O=C([C@@H]1C(Cc2ccccc2)CCN1[*:1])[*:2]; NMeF = CN[C@@H](Cc1ccccc1)C(=O)O

How the values were obtained:
[1] = system: CHO; experiment: Compound was evaluated for the blockade of [Pro]SP-induced IPs hydrolysis in CHO cells; type: functional, cell-based; details: Cricetulus griseus, read-out: pA2 (converted)
Summary of the method: (§1)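 Intact CHO cells transfected with the human tachykinin NK-1 receptor. Antagonism of agonist-stimulated phosphoinositide (IP) hydrolysis is expressed as pA2, or as pKB where antagonism was uncompetitive.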

[2] = biological target: Substance-P receptor (Homo sapiens, UniProt P25103); experiment: Compound was evaluated for affinity towards human tachykinin NK-1 receptor expressed in CHO cells; type: cell-based
[3] = system: CHO; experiment: Compound was evaluated for the blockade of [Pro]SP-induced cAMP formation in CHO cells; type: functional, cell-based; details: Cricetulus griseus, read-out: pA2 (converted)
Summary of the method: (§2)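 Intact CHO cells transfected with the human NK-1 receptor. Antagonist inhibition of agonist-stimulated cAMP formation is reported as pA2, or as pKB for uncompetitive antagonism.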

[4] = system: CHO; experiment: Compound was evaluated for the blockade of NKA-induced (neurokinin A) IPs hydrolysis in CHO cells; type: functional, cell-based; details: Cricetulus griseus, read-out: pA2 (converted); summary of the method: as §1
[5] = system: CHO; experiment: Compound was evaluated for the inhibition of IPs hydrolysis on intact CHO cells expressing the human tachykinin NK-1 receptor; type: functional, cell-based; details: Cricetulus griseus; summary of the method: as §1
[6] = system: CHO; experiment: Compound was evaluated for the inhibition of cAMP formation on intact CHO cells expressing the human tachykinin NK-1 receptor; type: functional, cell-based; details: Cricetulus griseus; summary of the method: as §2

Sequence of Substance-P receptor (P25103 whole entry): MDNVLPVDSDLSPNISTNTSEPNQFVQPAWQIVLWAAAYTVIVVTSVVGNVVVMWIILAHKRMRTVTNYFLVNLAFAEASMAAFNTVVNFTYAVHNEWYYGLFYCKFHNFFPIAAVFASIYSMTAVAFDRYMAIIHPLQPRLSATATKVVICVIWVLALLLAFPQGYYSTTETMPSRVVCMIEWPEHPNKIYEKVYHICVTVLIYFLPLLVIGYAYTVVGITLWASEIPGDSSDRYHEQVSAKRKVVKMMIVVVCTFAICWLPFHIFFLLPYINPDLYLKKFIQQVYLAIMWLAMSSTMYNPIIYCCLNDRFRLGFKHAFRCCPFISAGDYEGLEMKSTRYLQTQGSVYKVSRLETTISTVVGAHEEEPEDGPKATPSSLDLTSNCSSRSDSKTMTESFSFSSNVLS

SMILES | Kb [1] | Ki [2] | Kb [3] | Kb [4] | EC50 [5] | EC50 [6]
CC(C)C[C@@H](C(=O)N[C@@H](Cc1c[nH]c2ccccc12)C(N)=O)N1CC[C@@]2(CCCN2C(=O)[C@H](Cc2ccc(O)cc2)NC(=O)[C@H](Cc2ccccc2)NC(=O)[C@H](CCCCN)NC(=O)[C@H](CC(N)=O)NC(=O)[C@@H]2CCCN2C(=O)[C@H](CC(=O)O)NC(=O)[C@H](C)NC(=O)[C@@H]2CCC(=O)N2)C1=O | 0.0631 µM | 0.056 µM | 0.0158 µM | 0.0126 µM | – | –
CSCC[C@H](NC(=O)[C@H](CC(C)C)NC(=O)[C@@H]1CCCN1C(=O)[C@H](Cc1ccccc1)NC(=O)[C@H](Cc1ccccc1)NC(=O)[C@H](CCC(N)=O)NC(=O)[C@H](CCC(N)=O)NC(=O)[C@@H]1CCCN1C(=O)[C@H](CCCCN)NC(=O)[C@@H]1CCCN1C(=O)[C@@H](N)CCCN=C(N)N)C(N)=O | – | 0.0011 µM | – | – | 0.0012 µM | 0.01 µM
CN(C(=O)[C@@H]1CCCN1C(=O)[C@H](Cc1ccccc1)NC(=O)[C@H](Cc1ccccc1)NC(=O)[C@H](CCC(N)=O)NC(=O)[C@H](CCC(N)=O)NC(=O)[C@@H]1CCCN1C(=O)[C@H](CCCCN)NC(=O)[C@@H]1CCCN1C(=O)[C@@H](N)CCCN=C(N)N)[C@@H](Cc1ccccc1)C(=O)N[C@@H](Cc1c[nH]c2ccccc12)C(N)=O (H-RPKPQQFFP[NMeF]W-NH2) | 0.347 µM | 0.11 µM | 0.115 µM | 0.398 µM | – | –
NCCCC[C@H](NC(=O)[C@@H]1CCCN1C(=O)[C@@H](N)CCCN=C(N)N)C(=O)N1CCC[C@H]1C(=O)N[C@@H](CCC(N)=O)C(=O)N[C@@H](CCC(N)=O)C(=O)N[C@@H](Cc1ccccc1)C(=O)N[C@@H](Cc1ccccc1)C(=O)N1CCC[C@H]1C(=O)N1CCC(Cc2ccccc2)[C@H]1C(=O)N[C@@H](Cc1c[nH]c2ccccc12)C(N)=O (some centres not stated) (H-RPKPQQFFP[X1]W-NH2) | 0.0251 µM | 0.079 µM | 0.0182 µM | 0.01 µM | – | –
CSCC[C@H](NC(=O)[C@H](CC(C)C)NC(=O)CNC(=O)[C@@H](NC(=O)[C@H](Cc1ccccc1)NC(=O)[C@H](CO)NC(=O)[C@H](CC(=O)O)NC(=O)[C@@H](NC(=O)[C@H](CCCCN)NC(=O)[C@@H](N)Cc1c[nH]cn1)[C@@H](C)O)C(C)C)C(N)=O [NEUROKININ A] | – | – | – | – | 0.008 µM | 1.24 µM
